# Assay outcomes: PubChem BioAssay, SRMLSC
# Only a selection was taken, and hits are over-represented in it overall.
# HUVEC prolif 384: human endothelial cell proliferation inhibition; HUVEC proliferation, CellTiter-Glo luminescence, 72 h; hits give low values; viability, % at 10 µM (by protocol); 1.1% of 86,000 active;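 active means viability at or below 30%; inactive means viability above 30%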;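 further: 100% = median luminescence of DMSO-only cell control wells on each plate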
# Fibroblast inh: blocks proliferation of human lung fibroblasts; LL 47 human lung fibroblast viability, ATP luminescence; hits give low values; viability, % at 10 µM; 1.1% of 85,000 active;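 active means viability at or below 50% in the single dose screen; inactive means viability above 50%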;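 further: compound exposure lasted 72 h before the ATP readout; 100% = median luminescence of untreated cell-only wells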
#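 Test system: LL 47 human lung fibroblasts / Incubation: 72 h compound exposure at 37 °C after overnight plating / Technique: luminescent ATP detection, CellTiter-Glo / Compound dosing: 0.1% DMSO in all compound wells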
# H69AR inhibit: blocks growth of human H69AR lung tumor cells; H69AR lung tumor viability, ATP luminescence, 72 h; hits give low values; viability, % at 10 µM; 6% of 85,000 active;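 active means viability at or below 40%; inactive means viability above 40%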;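 further: multidrug resistant small cell line overexpressing MRP-1 efflux transporter; 100% = mean luminescence of untreated control wells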
# bCat KO growth: beta-catenin-lacking colon tumor cell growth suppression; HCT116 beta-catenin knockout viability, CellTiter-Glo, 60 h; hits give low values; viability, % at 10 µM; 1.5% of 140,000 active;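 active means viability at or under a set limit, the compound median less 4 SD, cut at about 6% in these data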;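 further: 0% = Hyamine 1622 control at 20 µM and 100% = untreated cell control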
# HCT116 PTEN-null: growth suppressors of cells with PTEN tumor suppressor deletion | HCT116 PTEN-null viability, CellTiter-Glo, 60 h; hits give low values | 1.2% of 140,000 active | viability, % at 10 µM;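 active means viability at or below a set limit, 4 SD under the median of all tested compounds, cut at about 3.7% in these data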;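 further: PTEN knockout HCT116 line with beta catenin targeted HCT116 as companion control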
# The depositor's hits bear a star; . = no result shown.
SMILES,HUVEC prolif 384,Fibroblast inh,H69AR inhibit,bCat KO growth,HCT116 PTEN-null
Cc1cc(=O)[nH]c(Nc2cccc(C(F)(F)F)c2)n1,71,96,76,80,81
CC(=O)NC1CCN(C(=O)N2CCCC2)CC1,97,99,101,102,109
O=C(NCc1ccc2c(c1)OCO2)C1CC(c2ccc(Cl)cc2)=NO1 (stereo not drawn),95,105,105,93,92
COC(=O)c1cc(OC)c(OC)cc1NC(=O)CN1CCCCC1,101,104,95,107,101
Cc1ccc2nc(NC3=NCN(Cc4ccc5c(c4)OCO5)CN3)nc(C)c2c1,65,42*,28*,.,.
CCCn1c(=NC(=O)c2ccc3c(c2)OCO3)c(C#N)cc2c(=O)n3cccc(C)c3nc21,79,83,38*,.,.
Cc1ccc(C(=O)N2CCN(c3ncnc4c3cnn4-c3ccccc3)CC2)cc1,84,99,21*,.,.
COc1ccc2cc(CN(CC3COCCO3)S(=O)(=O)c3ccc(Cl)cc3)c(=O)[nH]c2c1 (stereo not drawn),102,108,13*,20,27
O=c1cc(CN2CCN(c3ccccc3F)CC2)c2cc(O)c(-c3ccccc3)cc2o1,.,.,.,83,73
CCCCCn1c(=O)c(F)cn(Cc2ccc(OC)c([N+](=O)[O-])c2)c1=O,.,.,.,73,59
CCOc1ncccc1C(=O)Nc1cccc(C(=O)Nc2cccc(S(=O)(=O)CCO)c2)c1,71,93,30*,84,79
CCOc1cccc(NCc2cc3c(C(C)(C)C)nn(-c4ccccc4)c3[nH]c2=O)c1,100,91,48,84,92
CC(C)COc1cccc(C(=O)Nc2ccc(S(=O)(=O)N3CCOCC3)cc2)c1,41,88,22*,89,91
Oc1ccc(Cl)cc1-c1cc(-c2ccccc2)n[nH]1,31,77,4.3*,10,16
COc1ccc(-c2noc(CCC(=O)NCCCN3CCC(C)CC3)n2)cc1,99,100,97,99,110
Nc1ccc2nc(-c3cccs3)[nH]c2c1,71,87,22*,90,97
Cc1ccc(-c2noc(C3CCN(S(=O)(=O)c4ccc5c(c4)OCCO5)CC3)n2)o1,104,109,40*,68,92
Cc1ccc(S(=O)(=O)Cc2ccc(C(=O)N3CCN(c4ccc(F)cc4)CC3)o2)cc1,64,78,20*,35,26
COc1cc(Cl)cc2c1Sc1ccccc1/C2=C/CCN(C)C,4.1*,96,2.7*,2.2*,4
Cc1cc(C)nc(SCCn2c(N3CCC(C)CC3)nc3c2c(=O)n(C)c(=O)n3C)n1,88,103,80,.,.
CCN(CCNC(=O)C1CCN(S(=O)(=O)c2cccc3cccnc23)CC1)c1ccccc1,92,96,88,90,81
Cc1ccsc1/C=C/C1=Cc2c(sc(NC(=O)CSc3n[nH]c(N)n3)c2C#N)C(C)(C)C1,15*,89,1.7*,75,74
COc1ccc(C=Nc2cccc3c(=O)[nH][nH]c(=O)c23)c2ccccc12,70,99,32*,94,90
COc1cc2c(cc1OC)C(c1ccc(-c3ccc(Cl)cc3Cl)o1)=NCC2,.,.,.,11,13
COc1ccc(N=c2oc3cc(O)ccc3cc2C(=O)NCC2CCCO2)cc1 (stereo not drawn),80,111,79,96,100
SMILES,HUVEC prolif 384,Fibroblast inh,H69AR inhibit,bCat KO growth,HCT116 PTEN-null
Cc1cccc(N2CCN(CC(=O)NCC3CCCCC3)CC2)c1C,102,103,95,80,93
O=C(CN1CCCC1)NCC1(c2ccccc2)CCOCC1,100,95,99,104,85
N#CC1=C2SCC(O)(c3ccccc3)N2C(=O)CC1c1ccccc1F (stereo not drawn),37,60,15*,27,26
O=C(Nc1ccccc1)C(=O)Nc1ccccn1,.,.,.,85,80
COc1ccccc1-n1cnc(N)c1C(C)=O,96,98,88,113,103
CCOc1cc(/C=C\[N+](=O)[O-])ccc1OCC(=O)Nc1ccccc1C,.,.,.,2.1*,1.9*
O=C(NC(Nc1ncc(S(=O)(=O)c2ccc([N+](=O)[O-])cc2)s1)(C(F)(F)F)C(F)(F)F)c1ccc(Cl)cc1,.,.,.,2.6*,3.1*
Cc1cnc(Nc2nc3ccccc3o2)nc1C(=O)Nc1cccc(C(F)(F)F)c1,45,44*,1.3*,71,33
COc1ccc(-n2nc(C(=O)Nc3ccc(OC)c(OC)c3)c3c4ccccc4n(C)c3c2=O)cc1,30,77,9.2*,3.7*,3.5*
Cc1onc(-c2ccccc2Cl)c1C(=O)N1CCN(C(=O)c2ccco2)CC1,95,101,95,85,86
COc1cc(/C=N/Nc2snc(SC)c2C#N)cc(OC)c1OC,60,71,24*,14,15
COc1ccccc1C(=O)Oc1cc(N)n(S(=O)(=O)c2ccc(C)cc2)n1,.,.,.,96,105
O=C(CCN1C(=O)C2C3C=CC(C3)C2C1=O)Nc1ccc2ncccc2c1 (stereo not drawn),87,113,94,88,97
CC1CCCN(C(=S)NCc2ccccc2)C1 (stereo not drawn),.,.,.,94,100
COc1ccc(CN(C)C2CCCCC2)cc1,102,102,86,100,91
CCCn1c(NC(=O)c2ccccc2)nc2ccccc21,86,71,31*,42,38
CC(C)Cc1cc(C(=O)Nc2sc3c(c2C#N)CCC3)no1,100,104,67,90,100
CCOc1ccccc1NC(=S)NC(=O)CCCOc1ccc(Cl)cc1Cl,.,.,.,83,90
CSc1cc(-c2ccc(Cl)cc2)n(Cc2ccccc2)c(=O)c1C#N,8.8*,27*,5.4*,90,94
N#Cc1cnn(-c2ncnc3sc(-c4ccccc4)cc23)c1N,74,96,36*,88,89
C=CCOC(=O)c1sc(N2C(=O)c3oc4ccccc4c(=O)c3C2c2ccco2)nc1C (stereo not drawn),35,58,17*,.,.
OC(C#Cc1ccccn1)c1cccs1 (stereo not drawn),7.9*,85,13*,60,60
O=S(=O)(Nc1cccc2nsnc12)c1ccccc1,83,101,97,91,100
COCCNC(=O)C1CC(c2cccc(OC)c2)=NO1 (stereo not drawn),99,97,92,85,101
